From ChEMBL document CHEMBL3525900, “Pharmacokinetics, distribution, and metabolism of [14C]sunitinib in rats, monkeys, and humans” (Drug Metab Dispos, 2012)

Experiments:
Pancreas = assay: Drug concentration in male Lister Hooded pigmented rat pancreas assessed as radioactivity per gram of tissue at 20 mg/kg administered as single dose via gastric gavage measured after 24 hrs by autoradiographic analysis; assay type: ADME, organism-based; design: dose 20 mg/kg, dosed compound name [14C]Sunitinib; details: in vivo, po
Spleen [1] = assay: Drug concentration in male albino rat spleen assessed as radioactivity per gram of tissue at 20 mg/kg administered as single dose via gastric gavage measured after 72 hrs by autoradiographic analysis; assay type: ADME, organism-based; design: dose 20 mg/kg, dosed compound name [14C]Sunitinib; details: in vivo, po
[2] = Drug concentration in female Lister Hooded pigmented rat uveal tract assessed as radioactivity per gram of tissue at 20 mg/kg administered as single dose via gastric gavage measured after 24 hrs by autoradiographic analysis; assay type: ADME, organism-based; design: dose 20 mg/kg, dosed compound name [14C]Sunitinib; details: in vivo, po
How it was run: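 Lister Hooded (pigmented) rats, ca 7-8 weeks old, acclimated 7 days, given [14C]sunitinib L-malate by gastric gavage at 20 mg/kg (15 mg freebase/kg, 100 µCi/kg). One male and one female killed by CO2 at 24, 72, 168 and 336 h. Carcasses frozen in solid CO2/hexane and embedded in frozen cellulose. 30 µm sagittal cryosections were freeze-dried. Tissue radioactivity measured by quantitative whole-body autoradiography against calibration standards, with background subtracted.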

Kidney = assay: Drug concentration in male Lister Hooded pigmented rat kidney assessed as radioactivity per gram of tissue at 20 mg/kg administered as single dose via gastric gavage measured after 168 hrs by autoradiographic analysis; assay type: ADME, organism-based; design: dose 20 mg/kg, dosed compound name [14C]Sunitinib; details: in vivo, po
[3] = Drug recovery in feces of male Sprague-Dawley rat at 15 mg/kg, po administered as single dose during 0 to 72 hrs by liquid scintillation counting; assay type: ADME, organism-based; design: dose 15 mg/kg, dosed compound name [14C]Sunitinib, route oral; details: in vivo
Blood = assay: Drug concentration in male Lister Hooded pigmented rat blood assessed as radioactivity per gram of tissue at 20 mg/kg administered as single dose via gastric gavage measured after 168 hrs by autoradiographic analysis; assay type: ADME, organism-based; design: dose 20 mg/kg, dosed compound name [14C]Sunitinib; details: in vivo, po
[4] = Drug concentration in male albino rat thyroid gland assessed as radioactivity per gram of tissue at 20 mg/kg administered as single dose via gastric gavage measured after 3 hrs by autoradiographic analysis; assay type: ADME, organism-based; design: dose 20 mg/kg, dosed compound name [14C]Sunitinib; details: in vivo, po
Spinal cord [5] = assay: Drug concentration in male albino rat spinal cord assessed as radioactivity per gram of tissue at 20 mg/kg administered as single dose via gastric gavage measured after 3 hrs by autoradiographic analysis; assay type: ADME, organism-based; design: dose 20 mg/kg, dosed compound name [14C]Sunitinib; details: in vivo, po
Large intestine = assay: Drug concentration in male albino rat large intestine assessed as radioactivity per gram of tissue at 20 mg/kg administered as single dose via gastric gavage measured after 3 hrs by autoradiographic analysis; assay type: ADME, organism-based; design: dose 20 mg/kg, dosed compound name [14C]Sunitinib; details: in vivo, po
[6] = Drug concentration in male Lister Hooded pigmented rat testis assessed as radioactivity per gram of tissue at 20 mg/kg administered as single dose via gastric gavage measured after 72 hrs by autoradiographic analysis; assay type: ADME, organism-based; design: dose 20 mg/kg, dosed compound name [14C]Sunitinib; details: in vivo, po
[7] = Drug concentration in male albino rat salivary gland assessed as radioactivity per gram of tissue at 20 mg/kg administered as single dose via gastric gavage measured after 3 hrs by autoradiographic analysis; assay type: ADME, organism-based; design: dose 20 mg/kg, dosed compound name [14C]Sunitinib; details: in vivo, po
Rattus norvegicus = assay: Total drug recovery in male Sprague-Dawley rat at 15 mg/kg, po administered as single dose during 0 to 72 hrs by liquid scintillation counting; assay type: ADME, organism-based; design: dose 15 mg/kg, dosed compound name [14C]Sunitinib, route oral; details: in vivo
[8] = Drug concentration in male albino rat bladder assessed as radioactivity per gram of tissue at 20 mg/kg administered as single dose via gastric gavage measured after 3 hrs by autoradiographic analysis; assay type: ADME, organism-based, Urinary bladder; design: dose 20 mg/kg, dosed compound name [14C]Sunitinib; details: in vivo, po
Heart = assay: Drug concentration in male albino rat heart assessed as radioactivity per gram of tissue at 20 mg/kg administered as single dose via gastric gavage measured after 6 hrs by autoradiographic analysis; assay type: ADME, organism-based; design: dose 20 mg/kg, dosed compound name [14C]Sunitinib; details: in vivo, po
Spinal cord [9] = assay: Drug concentration in female albino rat spinal cord assessed as radioactivity per gram of tissue at 20 mg/kg administered as single dose via gastric gavage measured after 6 hrs by autoradiographic analysis; assay type: ADME, organism-based; design: dose 20 mg/kg, dosed compound name [14C]Sunitinib; details: in vivo, po
Zone of skin = assay: Drug concentration in male albino rat abdomen skin assessed as radioactivity per gram of tissue at 20 mg/kg administered as single dose via gastric gavage measured after 72 hrs by autoradiographic analysis; assay type: ADME, organism-based; design: dose 20 mg/kg, dosed compound name [14C]Sunitinib; details: in vivo, po
Homo sapiens = assay: Cmax as total radioactivity in human plasma at 50 mg, po administered as single dose measured up to 24 hrs by LC/MS/MS analysis; assay type: ADME, organism-based; design: dose 50 mg, dosed compound name [14C]Sunitinib, route oral; details: in vivo
How it was run: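 Open-label phase I study in 8 subjects given one 50 mg oral dose of [14C]sunitinib (100 µCi). Plasma total radioactivity was counted by scintillation on triplicate 0.25 mL aliquots. Sunitinib was quantified by LC-MS-MS. Noncompartmental analysis: Cmax read directly, terminal t½ = ln(2)/slope of the log-concentration regression, AUC by linear trapezoidal rule to the last detectable concentration.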

Small intestine = assay: Drug concentration in female albino rat small intestine assessed as radioactivity per gram of tissue at 20 mg/kg administered as single dose via gastric gavage measured after 3 hrs by autoradiographic analysis; assay type: ADME, organism-based; design: dose 20 mg/kg, dosed compound name [14C]Sunitinib; details: in vivo, po
Brain [10] = assay: Drug concentration in male Lister Hooded pigmented rat brain assessed as radioactivity per gram of tissue at 20 mg/kg administered as single dose via gastric gavage measured after 168 hrs by autoradiographic analysis; assay type: ADME, organism-based; design: dose 20 mg/kg, dosed compound name [14C]Sunitinib; details: in vivo, po
[11] = Drug concentration in female albino rat uveal tract assessed as radioactivity per gram of tissue at 20 mg/kg administered as single dose via gastric gavage measured after 24 hrs by autoradiographic analysis; assay type: ADME, organism-based; design: dose 20 mg/kg, dosed compound name [14C]Sunitinib; details: in vivo, po
Spleen [12] = assay: Drug concentration in male albino rat spleen assessed as radioactivity per gram of tissue at 20 mg/kg administered as single dose via gastric gavage measured after 24 hrs by autoradiographic analysis; assay type: ADME, organism-based; design: dose 20 mg/kg, dosed compound name [14C]Sunitinib; details: in vivo, po
[13] = Drug concentration in male Lister Hooded pigmented rat uveal tract assessed as radioactivity per gram of tissue at 20 mg/kg administered as single dose via gastric gavage measured after 24 hrs by autoradiographic analysis; assay type: ADME, organism-based; design: dose 20 mg/kg, dosed compound name [14C]Sunitinib; details: in vivo, po
Brain [14] = assay: Drug concentration in female albino rat brain assessed as radioactivity per gram of tissue at 20 mg/kg administered as single dose via gastric gavage measured after 6 hrs by autoradiographic analysis; assay type: ADME, organism-based; design: dose 20 mg/kg, dosed compound name [14C]Sunitinib; details: in vivo, po
How it was run: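 Sprague Dawley (albino) rats, ca 7-8 weeks old, received a single gastric-gavage dose of [14C]sunitinib L-malate at 20 mg/kg (15 mg freebase/kg, 100 µCi/kg). One animal per sex killed by CO2 at 3, 6, 24, 72 and 168 h, then frozen in CO2/hexane. 30 µm sagittal sections were cut and freeze-dried. Radioactivity per gram quantified by whole-body autoradiography using regression against standards. LOQ 0.04–0.06 µg freebase equiv/g.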

CCN(CC)CCNC(=O)c1c(C)[nH]c(/[14CH]=C2\C(=O)Nc3ccc(F)cc32)c1C.O=C(O)C[C@H](O)C(=O)O
Radiolabel recovery (Pancreas): 1.23 ugequiv
Radiolabel recovery (Spleen [1]): 0.2 ugequiv
Radiolabel recovery [2]: 124.52 ugequiv
Radiolabel recovery (Kidney): 0.06 ugequiv
Radiolabel recovery [3]: 75.2%
Radiolabel recovery (Blood): 0.06 ugequiv
Radiolabel recovery [4]: 18.4 ugequiv
Radiolabel recovery (Spinal cord [5]): 0.19 ugequiv
Radiolabel recovery (Large intestine): 6.05 ugequiv
Radiolabel recovery [6]: 0.87 ugequiv
Radiolabel recovery [7]: 17.24 ugequiv
Radiolabel recovery (Rattus norvegicus): 85.1%
Radiolabel recovery [8]: 3.22 ugequiv
Radiolabel recovery (Heart): 4.61 ugequiv
Radiolabel recovery (Spinal cord [9]): 0.35 ugequiv
Radiolabel recovery (Zone of skin): 0.27 ugequiv
Cmax (Homo sapiens): 67.4 ngequiv/ml
Radiolabel recovery (Small intestine): 14.16 ugequiv
Radiolabel recovery (Brain [10]): 0.06 ugequiv
Radiolabel recovery [11]: 0.61 ugequiv
Radiolabel recovery (Spleen [12]): 1.23 ugequiv
Radiolabel recovery [13]: 18.79 ugequiv
Radiolabel recovery (Brain [14]): 0.43 ugequiv
